Measurements from different studies.
ALK: ALK tyrosine kinase receptor (ALK, Homo sapiens, UniProt Q9UM73)

| SMILES | target | test | conditions | measurement | result |
| --- | --- | --- | --- | --- | --- |
| C#Cc1n[nH]c2c(-c3cn(C(C)c4ccccn4)c(=O)[nH]c3=O)cc(F)cc12 (stereo not drawn) | ALK | enzyme activity, inhibitor | 1 µM | inhibition | 11.2% |
| CC(C)(C)c1cc(C=C(C#N)C#N)cc(Br)c1O | ALK | enzyme activity, inhibitor | 0.5 µM | remaining activity | 97.9% |
| COc1cc(Nc2ncc(F)c(Nc3ccc4c(n3)NC(=O)C(C)(C)O4)n2)cc(OC)c1OC | ALK | binding, competition with immobilised ligand | 10 µM | inhibition | 99% |
| O=c1[nH]c2ccccc2n1C1CCN(Cc2ccc(-c3[nH]c4cc5ncnc5cc4nc3-c3ccccc3)cc2)CC1 | ALK | cell-free assay | 0.5 µM | remaining signal | 106% |
| Cc1nn(C)cc1-c1nc2c(N3CCN(Cc4ccc(Cl)cc4)CC3)c(Cl)cnc2[nH]1 | ALK | binding, competition with immobilised ligand | 1 µM | remaining binding | 100% |
| COc1ncccc1-c1cnn2ccc(N3CCN(C(=O)OC(C)C)CC3)nc12 | ALK | binding, competition with immobilised ligand | 1 µM | remaining binding | 100% |
| Nc1ncc(-c2nc(N3CCOCC3)nc(N3CCOCC3)n2)c(C(F)F)n1 | ALK tyrosine kinase receptor (ALK, Homo sapiens, UniProt Q9UM73, L1196M) | cell-free assay, competition with immobilised ligand | 10 µM | remaining binding | 44% |
| C#Cc1n[nH]c2c(-c3cn([C@@H](C)c4ccccc4)c(=O)[nH]c3=O)cc(F)cc12 | ALK | enzyme activity, inhibitor | 0.1 µM | inhibition | 7.7% |
| Cn1cncc1[C@](O)(COc1ccc(C#N)cc1-c1ccc(OC(F)(F)F)cc1)c1ccc(C#N)cc1 | ALK tyrosine kinase receptor (ALK, Homo sapiens, UniProt Q9UM73, C1156Y) | cell-free assay, competition with immobilised ligand | 1 µM | remaining binding | 92% |
